78 sequences from the array DNA melting data of Ke et al. (doi:10.1101/2024.01.08.574731) can be followed below.

The nature of series [1]: folding enthalpy; higher = less favourable; fluorescence melt of hairpins on a sequencing array, two-state fit. The following applies: sodium 0.088 M. Summed up:
(§1)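 Folding enthalpy and melting temperature were estimated with bootstrapped two-state fits and combined across four replicates by inverse-variance weighting, with fitted temperatures raised by 9.35 °C to match UV melts. The data were Cy3 fluorescence of library hairpins, with annealed Cy3 and quencher oligos, on a sequenced MiSeq flow cell in 50 mM Na-HEPES pH 8.0, 25 mM NaCl, imaged in 2.5 °C steps up to 60 °C and normalised to pre-quench Cy3 and control constructs.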

Series [2] in a line: melting temperature; fluorescence melt of hairpins on a sequencing array, two-state fit, raised by 9.35 °C to match UV melts. Particulars: sodium 0.088 M. The procedure, abridged:
as §1

As for GCGAAGCGAAAGCTTTGC ((.((((....)))).)), the folding enthalpy in series [1] is -22.4 kcal/mol. Also, in series [2], the Tm came to 62.6 °C.
As for GCGAAGGCGAAAGCCCGC (((..(((....)))))), in series [1], the folding enthalpy is -18.2 kcal/mol. Moreover, the Tm in series [2] was 59.5 °C.
In the case of GCGAAGTATCGC ((((....)))), in series [1], the folding enthalpy is -14.3 kcal/mol. Besides, the Tm in series [2] came to 46.2 °C.
Regarding GCGAAGTGTCGC ((((....)))), the folding enthalpy in series [1] was -13.9 kcal/mol. The Tm in series [2] was found to be 49.6 °C.
For GCGAATATTCGC ((((....)))), in that order: -33.5 kcal/mol and 50.7 °C.
On to GCGAATCGAAAGATACGC (((.(((....))).))), for which the folding enthalpy in series [1] was -44.5 kcal/mol. For the same sequence, in series [2], the Tm stood at 55.5 °C.
For GCGAATCGAAAGATCGC (((.(((....)))))) the same measures were -31.2 kcal/mol and 57.3 °C.
For GCGAATGCGAAAGCACGC (((..(((....)))))) the same measures were -18.9 kcal/mol and 52.3 °C.
Take GCGAATGGAAACATCCGC (((.(((....))).))): in series [1], the folding enthalpy is -23.1 kcal/mol. Also, in series [2], the Tm is 45.4 °C.
For GCGAATGGAAACATTCAC (.(((((....))))).), the folding enthalpy in series [1] was -18.6 kcal/mol. For the same sequence, in series [2], the Tm came out at 38.1 °C.
For GCGAATTCTCGC ((((....)))), in that order: -19.6 kcal/mol and 47.9 °C.
In the case of GCGAATTTCGC ((((...)))), in series [1], the folding enthalpy was -24.8 kcal/mol. The Tm in series [2] worked out at 48.8 °C.
GCGACAAATCGC ((((....)))): the folding enthalpy in series [1] was -16.5 kcal/mol. The Tm in series [2] was determined as 43.6 °C.
For GCGACAATTCGC ((((....)))), in that order: -17.2 kcal/mol and 44.8 °C.
For GCGACACGAAAGTGACGC (((.(((....))).))) the same measures were -38.7 kcal/mol and 68.5 °C.
For GCGACAGATCGC ((((....)))), in that order: -20.7 kcal/mol and 47.9 °C.
With GCGACAGGAAACCATCGC ((((..(....)..)))), the folding enthalpy in series [1] is -17 kcal/mol. Moreover, in series [2], the Tm is 35.8 °C.
For GCGACAGGAAACTGTCAC (.(((((....))))).), in that order: -16.6 kcal/mol and 43.8 °C.
For GCGACATATCGC ((((....)))) the same measures were -23.4 kcal/mol and 49.9 °C.
Regarding GCGACCATCGC ((((...)))), the folding enthalpy in series [1] was -17.6 kcal/mol. Besides, the Tm in series [2] amounted to 46.4 °C.
For GCGACCATTCGC ((((....)))), in that order: -24.4 kcal/mol and 47.4 °C.
On to GCGACCCGTCGC ((((....)))), for which, in series [1], the folding enthalpy is -40.1 kcal/mol. The Tm in series [2] was 60.7 °C.
Turning to GCGACCCTTCGC ((((....)))), in series [1], the folding enthalpy is -26.3 kcal/mol. Also, the Tm in series [2] stood at 51.1 °C.
For GCGACCGAAAGGTGCCGC ((((((....)))..))) the same measures were -15.6 kcal/mol and 50.4 °C.
In the case of GCGACCGAAAGGTTTCGC ((((((....)))..))), in series [1], the folding enthalpy was -24.1 kcal/mol. The Tm in series [2] came out at 49 °C.
Take GCGACCGGTCGC ((((....)))): the folding enthalpy in series [1] was -55.6 kcal/mol. In series [2], the Tm was determined as 62 °C.
As for GCGACCTGTCGC ((((....)))), the folding enthalpy in series [1] is -26.5 kcal/mol. In series [2], the Tm came to 68.3 °C.
For GCGACCTTCGC ((((...)))), the folding enthalpy in series [1] is -25.4 kcal/mol. Also, the Tm in series [2] was found to be 48.2 °C.
For GCGACGAATCGC ((((....)))) the same measures were -13.1 kcal/mol and 49.6 °C.
As to GCGACGCGAAAGCATGGC ((.(.((....)).).)), the folding enthalpy in series [1] was -9.76 kcal/mol. For the same sequence, the Tm in series [2] was found to be 40.4 °C.
For the sequence GCGACGCGAAAGCCTAGC ((.(.((....)).).)), the folding enthalpy in series [1] is -18.9 kcal/mol. For the same sequence, the Tm in series [2] stood at 43.5 °C.
Regarding GCGACGCGAAAGCGCAGC ((..(((....)))..)), the folding enthalpy in series [1] was -15.5 kcal/mol. In addition, in series [2], the Tm was found to be 58.9 °C.
Consider GCGACGCGAAAGCTTCGC ((((.((....)).)))), for which the folding enthalpy in series [1] is -45.6 kcal/mol. Moreover, the Tm in series [2] was determined as 65.2 °C.
In the case of GCGACGGTCGC ((((...)))), in series [1], the folding enthalpy is -28.4 kcal/mol. Moreover, the Tm in series [2] came out at 48.7 °C.
For GCGACGTCGAAAGACCGC (((..(((....)))))) the same measures were -25.4 kcal/mol and 50.6 °C.
For GCGACTAATCGC ((((....)))) the same measures were -24.2 kcal/mol and 47.2 °C.
For GCGACTAGTCGC ((((....)))) the same measures were -28.9 kcal/mol and 65.2 °C.
Consider GCGACTATCGC ((((...)))), for which the folding enthalpy in series [1] is -16.8 kcal/mol. The Tm in series [2] stood at 46.6 °C.
As to GCGACTATTCGC ((((....)))), the folding enthalpy in series [1] is -19.3 kcal/mol. In series [2], the Tm came to 47.4 °C.
Regarding GCGACTGCGAAAGCACGC (((..(((....)))))), the folding enthalpy in series [1] is -15.3 kcal/mol. For the same sequence, in series [2], the Tm is 48.8 °C.
For GCGACTGGAAACAGCCGC (((.(((....))).))), in that order: -51.9 kcal/mol and 56.2 °C.
For GCGACTTATCGC ((((....)))), in that order: -24.1 kcal/mol and 48.8 °C.
In the case of GCGAGACATCGC ((((....)))), the folding enthalpy in series [1] was -8 kcal/mol. In series [2], the Tm is 55.1 °C.
For GCGAGACGAAAGTCACGC (((.(((....))).))) the same measures were -31.5 kcal/mol and 68.5 °C.
For GCGAGACGAAAGTCCGC (((.(((....)))))) the same measures were -29.3 kcal/mol and 67.2 °C.
For GCGAGACTTCGC ((((....)))) the same measures were -10.4 kcal/mol and 56.6 °C.
GCGAGAGCTCGC ((((....)))): the folding enthalpy in series [1] is -12.8 kcal/mol. In addition, the Tm in series [2] came to 52.5 °C.
Regarding GCGAGAGGAAACTTTCGC ((((.((....)).)))), the folding enthalpy in series [1] is -33.8 kcal/mol. In addition, the Tm in series [2] is 48.8 °C.
For GCGAGAGGTCGC ((((....)))), the folding enthalpy in series [1] is -8.36 kcal/mol. In series [2], the Tm turned out to be 50.9 °C.
Regarding GCGAGCAGTCGC ((((....)))), the folding enthalpy in series [1] was -26.2 kcal/mol. Moreover, the Tm in series [2] was determined as 52.6 °C.
As for GCGAGCCGAAAGGCCCGC (((.(((....))).))), the folding enthalpy in series [1] was -26.1 kcal/mol. Also, in series [2], the Tm was 67.8 °C.
For GCGAGCGAAAGCTGCCGC ((((((....)))..))), in that order: -13.1 kcal/mol and 53.5 °C.
Regarding GCGAGCGGTCGC ((((....)))), the folding enthalpy in series [1] was -22.4 kcal/mol. The Tm in series [2] came to 52 °C.
For GCGAGGACTCGC ((((....)))) the same measures were -31.9 kcal/mol and 56.1 °C.
For GCGAGGATCGC ((((...)))) the same measures were -23.7 kcal/mol and 59.4 °C.
For GCGAGGCATCGC ((((....)))) the same measures were -26.3 kcal/mol and 57.4 °C.
As to GCGAGGCGAAAGCGGCGC (((..((....))..))), the folding enthalpy in series [1] was -38.1 kcal/mol. Further, the Tm in series [2] is 66.8 °C.
For GCGAGGGATCGC ((((....)))) the same measures were -16.6 kcal/mol and 52.1 °C.
GCGAGGTCGAAAGACCGC (((..(((....)))))): the folding enthalpy in series [1] is -9.59 kcal/mol. The Tm in series [2] worked out at 54.3 °C.
For GCGAGGTTTCGC ((((....)))) the same measures were -16 kcal/mol and 49.4 °C.
For GCGAGTCGAAAGACCCGC (((.(((....))).))), the folding enthalpy in series [1] was -48.2 kcal/mol. Besides, the Tm in series [2] came out at 57.3 °C.
In the case of GCGAGTGCGAAAGCACGC (((..(((....)))))), the folding enthalpy in series [1] is -9.67 kcal/mol. The Tm in series [2] worked out at 59 °C.
For GCGAGTGGAAACATTCGC ((((.((....)).)))), in that order: -35 kcal/mol and 53.2 °C.
Regarding GCGAGTGTCGC ((((...)))), the folding enthalpy in series [1] is -13.9 kcal/mol. In addition, in series [2], the Tm worked out at 47 °C.
For GCGATACATCGC ((((....)))), in that order: -27.5 kcal/mol and 55.7 °C.
Turning to GCGATACTCGC ((((...)))), in series [1], the folding enthalpy is -22.8 kcal/mol. The Tm in series [2] is 49.3 °C.
For GCGATAGTCGC ((((...)))) the same measures were -14 kcal/mol and 52.5 °C.
In the case of GCGATATATCGC ((((....)))), in series [1], the folding enthalpy was -25.9 kcal/mol. Also, the Tm in series [2] is 55.6 °C.
Regarding GCGATCCGAAAGGACCGC (((.(((....))).))), the folding enthalpy in series [1] was -36.1 kcal/mol. In addition, the Tm in series [2] was 63.2 °C.
For GCGATCGAAAGATACGC ((((((....))).))), in that order: -25.5 kcal/mol and 50.1 °C.
For GCGATCGAAAGATAGCGC ((((((....)))..))), in that order: -30.8 kcal/mol and 55.5 °C.
For GCGATCGAAAGATTACGC ((((((....)))..))), in that order: -30.4 kcal/mol and 42 °C.
For GCGATCGAAAGATTCCGC ((((((....)))..))), the folding enthalpy in series [1] is -23.8 kcal/mol. Besides, the Tm in series [2] turned out to be 33.7 °C.
With GCGATCGAAAGATTTCGC ((((((....)))..))), in series [1], the folding enthalpy was -26.4 kcal/mol. In series [2], the Tm amounted to 39.8 °C.
For GCGATCGGAAACGACCGC (((.(((....))).))), in that order: -48.9 kcal/mol and 55.5 °C.
For GCGATCGGAAACGATTGC ((.((((....)))).)) the same measures were -43.5 kcal/mol and 56.3 °C.
For GCGATGAGTCGC ((((....)))) the same measures were -30.5 kcal/mol and 54.8 °C.
For the sequence GCGATGATTCGC ((((....)))), the folding enthalpy in series [1] is -23.3 kcal/mol. Further, the Tm in series [2] amounted to 50.9 °C.
